The text below walks through data of ChEMBL document CHEMBL1938242, “In vivo evaluation of oral anti-tumoral effect of 3,4-dihydroquinazoline derivative on solid tumor” (Bioorg Med Chem Lett, 2012).

Data set [1] has as its system Mus musculus. Description: Toxicity in athymic nu/nu BALB/c mouse bearing human A549 cells assessed as change in total body weight at 10 mg/kg, ip administered twice per week for consecutive 39 days. Type of data set: organism-based. Details: dose 10 mg/kg, route intraperitoneal. As to conditions: in vivo, 936 h. In outline:
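Mice bearing A549 s.c. flank xenografts, n = 5 per group, given 10 mg/kg ip in ethanol:Cremophor EL:water 1:1:18, twice weekly over 39 days starting day 8. Total body weights tracked through the study and compared with vehicle control. Mean ± SE.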

Data set [2] deals with A549. Kind of data set: Antitumor activity against human A549 cells xenografted in athymic nu/nu BALB/c mouse assessed as decrease in tumor weight at 10 mg/kg, ip administered twice per week for consecutive 39 days (reference value: 0.358 +/- 0.052 g). Type of data set: functional. As to conditions: route intraperitoneal. In outline:
(§1)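 A549 s.c. flank xenografts (5 × 10⁶ cells) in BALB/c nu/nu mice, n = 5. From day 8, given 10 mg/kg ip in ethanol:Cremophor EL:water 1:1:18, twice weekly for 39 days. Excised tumors weighed at the end. Inhibition % = 100 × (C − T)/C using mean tumor weights versus vehicle. Mean ± SE.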

Data set [3] concerns A549. Description: Antitumor activity against human A549 cells xenografted in athymic nu/nu BALB/c mouse assessed as decrease in tumor volume at 10 mg/kg, ip administered twice per week for consecutive 39 days (reference value: 224.40 +/- 60.34 mm3). Type of data set: functional. As to conditions: route intraperitoneal. Background: A xenograft is tissue or cells of one species grown in another, often human tumour cells in immunodeficient mice.

For data set [4], the system named is A549. Kind of data set: Antitumor activity against human A549 cells xenografted in athymic nu/nu BALB/c mouse assessed as tumor growth inhibition at 10 mg/kg, ip administered twice per week for consecutive 39 days. Type of data set: functional. As to conditions: 936 h, route intraperitoneal, read-out: GI. In outline:
as §1

The test system of data set [5] is Mus musculus. Kind of data set: Antinociceptive activity in po dosed mouse assessed as time of latency at 100 mg/kg, po administered 1 hr before hot plate test. Type of data set: functional, organism-based. Also noted: dose 100 mg/kg. Background: Hot-plate and tail-flick tests time the reaction to a heat stimulus.
The subject of data set [6] is A549. Kind of data set: Antitumor activity against human A549 cells xenografted in athymic nu/nu BALB/c mouse assessed as decrease in tumor volume at 5 mg/kg, po administered 5 times weekly for consecutive 39 days (reference value: 224.40 +/- 60.34 mm3). The format is functional. In outline:
(§2)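 A549 cells (5 × 10⁶) injected s.c. into the left flank of BALB/c nu/nu mice, n = 5 per group. At day 8 (nodules ca. 3 mm³), oral dosing at 1 or 5 mg/kg in ethanol:Cremophor EL:water 1:1:18, five times weekly for 39 days. Caliper measurement weekly; volume from length, width and height. Mean ± SE; Dunnett's test versus vehicle.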

Data set [7] deals with A549. Description: Antitumor activity against human A549 cells xenografted in athymic nu/nu BALB/c mouse assessed as tumor growth inhibition at 5 mg/kg, po administered 5 times weekly for consecutive 39 days. The format is functional. As to conditions: A549, 936 h, read-out: GI.
Data set [8] concerns Mus musculus. Kind of data set: Toxicity in athymic nu/nu BALB/c mouse bearing human A549 cells assessed as change in total body weight at 1 to 5 mg/kg, po administered 5 times weekly for consecutive 39 days. The format is organism-based. Also noted: dose 1-5 mg/kg, route oral. As to conditions: in vivo, 936 h. In outline: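 A549 cells (5 × 10⁶ cells/mL) were injected s.c. into the left flank of BALB/c nu/nu nude mice. After 8 days, once nodules were visible (ca. 3 mm³), mice got oral doses in ethanol:Cremophor EL:distilled water (1:1:18) five times per week for 39 days, with vehicle-only controls (n = 5/group). Total body weights were followed over the period (mean ± SE; Dunnett's test versus control).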

Data set [9] has as its target Voltage-dependent N-type calcium channel subunit alpha-1B (Homo sapiens, UniProt Q00975). Description: Inhibition of N-type calcium channel alpha 1 B.
In data set [10] the test system is Mus musculus. Description: Antinociceptive activity in po dosed mouse assessed as inhibition of acetic acid-induced writhing measured every 5 mins for 20 mins pretreated 1 hr before acetic acid challenge. The format is functional, organism-based. In outline:
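Mice (n = 7 per group) given 10 or 50 mg/kg orally; 1 h later injected ip with 0.7% (v/v) acetic acid, 10 mL/kg. After a 5-min delay, writhes counted for 20 min. Comparison with vehicle controls by Dunnett's test; mean ± S.D.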
In general terms: An intraperitoneal irritant provokes the stretching counted in writhing tests.

Data set [11] concerns A549. Description: Antitumor activity against human A549 cells xenografted in athymic nu/nu BALB/c mouse assessed as decrease in tumor volume at 1 mg/kg, po administered 5 times weekly for consecutive 39 days (reference value: 224.40 +/- 60.34 mm3). The format is functional. In outline: as §2
The test system of data set [12] is A549. Description: Antitumor activity against human A549 cells xenografted in athymic nu/nu BALB/c mouse assessed as tumor growth inhibition at 1 mg/kg, po administered 5 times weekly for consecutive 39 days. Type of data set: functional. As to conditions: A549, 936 h, read-out: GI.
In data set [13] the test system is Mus musculus. Kind of data set: Toxicity in athymic nu/nu BALB/c mouse bearing human A549 cells assessed as decrease in body weight at 5 mg/kg, po administered 5 times weekly for consecutive 39 days measured on day 19 to 22 post dosing. As to conditions: in vivo, 936 h.
The subject of data set [14] is A549. Kind of data set: Antitumor activity against human A549 cells xenografted in po dosed athymic nu/nu BALB/c mouse assessed as decrease in tumor volume administered 5 times weekly for consecutive 39 days. The format is functional, organism-based. In outline:
as §2

The test system of data set [15] is A549. Kind of data set: Antitumor activity against human A549 cells xenografted in athymic nu/nu BALB/c mouse assessed as decrease in tumor volume at 5 mg/kg, po administered 5 times weekly for consecutive 39 days relative to paclitaxel. The format is functional. In outline: as §2
Data set [16] relates to A549. Description: Antitumor activity against human A549 cells xenografted in athymic nu/nu BALB/c mouse assessed as decrease in tumor weight at 1 mg/kg, po administered 5 times weekly for consecutive 39 days (reference value: 0.358 +/- 0.052 g). Type of data set: functional.
Data set [17] concerns Mus musculus. Description: Antinociceptive activity in po dosed mouse assessed as time of latency at 10 or 50 mg/kg, po administered 1 hr before hot plate test. Type of data set: functional, organism-based. Also noted: dose 50 mg/kg. In outline: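 Mice (n = 10 per group) given 10 or 50 mg/kg orally; 1 h later placed on a hot plate at 55 ± 0.5 °C. Latency recorded at 0 and 30 min. Comparison with vehicle control by Dunnett's test; mean ± S.D.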

Data set [18] relates to A549. Kind of data set: Antitumor activity against human A549 cells xenografted in athymic nu/nu BALB/c mouse assessed as decrease in tumor weight at 5 mg/kg, po administered 5 times weekly for consecutive 39 days (reference value: 0.358 +/- 0.052 g). The format is functional.

Calls of active or inactive are those of the source. The calls are words filed in the database; no cut-off is given here.

Voltage-dependent N-type calcium channel subunit alpha-1B, sequence (Q00975 whole entry): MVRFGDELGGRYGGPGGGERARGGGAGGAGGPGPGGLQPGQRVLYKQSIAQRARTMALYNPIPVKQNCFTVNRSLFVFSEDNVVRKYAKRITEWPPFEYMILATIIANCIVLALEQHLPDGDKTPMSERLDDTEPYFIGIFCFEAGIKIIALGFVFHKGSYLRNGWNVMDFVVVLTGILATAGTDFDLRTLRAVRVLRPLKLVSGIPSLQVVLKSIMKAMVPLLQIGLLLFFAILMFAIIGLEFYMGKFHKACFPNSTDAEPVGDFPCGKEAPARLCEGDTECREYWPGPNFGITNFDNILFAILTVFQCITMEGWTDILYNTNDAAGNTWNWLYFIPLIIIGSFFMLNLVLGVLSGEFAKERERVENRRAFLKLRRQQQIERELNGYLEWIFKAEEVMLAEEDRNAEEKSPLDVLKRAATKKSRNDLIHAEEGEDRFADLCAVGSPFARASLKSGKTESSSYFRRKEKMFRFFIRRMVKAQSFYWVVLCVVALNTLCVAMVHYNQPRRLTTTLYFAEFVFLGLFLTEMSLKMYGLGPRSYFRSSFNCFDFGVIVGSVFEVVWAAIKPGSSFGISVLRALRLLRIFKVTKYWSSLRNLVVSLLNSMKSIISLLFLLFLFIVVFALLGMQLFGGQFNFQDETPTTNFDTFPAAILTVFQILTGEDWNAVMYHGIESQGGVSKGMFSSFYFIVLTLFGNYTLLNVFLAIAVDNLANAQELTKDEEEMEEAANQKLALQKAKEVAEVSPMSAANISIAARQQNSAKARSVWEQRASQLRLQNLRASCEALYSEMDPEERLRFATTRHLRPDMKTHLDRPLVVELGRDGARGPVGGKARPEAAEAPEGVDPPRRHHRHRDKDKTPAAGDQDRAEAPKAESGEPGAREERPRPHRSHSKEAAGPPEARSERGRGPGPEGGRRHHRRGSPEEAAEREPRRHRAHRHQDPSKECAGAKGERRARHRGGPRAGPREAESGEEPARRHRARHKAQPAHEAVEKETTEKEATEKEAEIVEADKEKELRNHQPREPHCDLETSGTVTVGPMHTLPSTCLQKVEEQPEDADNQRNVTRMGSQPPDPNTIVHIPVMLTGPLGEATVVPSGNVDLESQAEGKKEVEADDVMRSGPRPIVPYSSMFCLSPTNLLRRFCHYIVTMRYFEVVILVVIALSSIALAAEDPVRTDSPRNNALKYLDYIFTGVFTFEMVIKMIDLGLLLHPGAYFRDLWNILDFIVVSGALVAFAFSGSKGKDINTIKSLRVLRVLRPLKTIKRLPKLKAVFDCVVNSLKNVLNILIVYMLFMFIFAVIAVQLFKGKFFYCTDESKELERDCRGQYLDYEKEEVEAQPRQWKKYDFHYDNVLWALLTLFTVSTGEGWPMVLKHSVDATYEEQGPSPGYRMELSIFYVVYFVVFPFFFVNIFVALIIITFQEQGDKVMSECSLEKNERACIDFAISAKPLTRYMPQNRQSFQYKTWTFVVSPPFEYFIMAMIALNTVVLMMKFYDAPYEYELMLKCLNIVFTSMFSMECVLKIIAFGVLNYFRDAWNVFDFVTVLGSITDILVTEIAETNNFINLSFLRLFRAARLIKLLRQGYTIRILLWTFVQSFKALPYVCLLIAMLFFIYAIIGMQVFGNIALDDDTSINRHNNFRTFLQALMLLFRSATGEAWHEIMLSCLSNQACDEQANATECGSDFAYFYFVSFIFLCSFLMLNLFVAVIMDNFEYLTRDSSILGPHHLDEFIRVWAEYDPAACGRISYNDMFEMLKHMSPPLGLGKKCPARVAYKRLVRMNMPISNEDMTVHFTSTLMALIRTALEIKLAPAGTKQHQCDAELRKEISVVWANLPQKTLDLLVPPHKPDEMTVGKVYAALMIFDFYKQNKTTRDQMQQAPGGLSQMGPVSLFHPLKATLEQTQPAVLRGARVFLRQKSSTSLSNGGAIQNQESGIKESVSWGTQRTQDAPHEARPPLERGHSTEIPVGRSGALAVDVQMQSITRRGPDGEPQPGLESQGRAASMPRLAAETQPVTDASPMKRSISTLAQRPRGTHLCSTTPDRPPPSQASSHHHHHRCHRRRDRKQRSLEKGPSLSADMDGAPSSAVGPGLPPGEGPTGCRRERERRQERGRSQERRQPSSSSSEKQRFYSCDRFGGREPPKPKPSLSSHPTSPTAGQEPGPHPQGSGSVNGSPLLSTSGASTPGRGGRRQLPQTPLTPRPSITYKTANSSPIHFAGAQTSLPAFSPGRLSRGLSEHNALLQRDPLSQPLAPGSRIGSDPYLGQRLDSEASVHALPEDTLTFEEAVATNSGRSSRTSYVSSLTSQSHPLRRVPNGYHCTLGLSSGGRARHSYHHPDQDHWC

Consider `CC(=O)O[C@H]1C(=O)[C@@]2(C)[C@H]([C@H](OC(=O)c3ccccc3)[C@]3(O)C[C@H](OC(=O)[C@H](O)[C@@H](NC(=O)c4ccccc4)c4ccccc4)C(C)=C1C3(C)C)[C@]1(OC(C)=O)CO[C@@H]1C[C@@H]2O` [PACLITAXEL], for which the results for the Activity entry in [1], in [2] and in [3] were “Non-toxic”, 0.17 g and 22.9 mm3, respectively. In data set [4], the inhibition in vivo at 10 mg/kg turned out to be 53%.

For the molecule `CC(C)Cc1ccc(C(C)C(=O)O)cc1` (stereo not drawn), in data set [5], the outcome was Active.

Consider `CN(C)CCCCCN(C)C1=Nc2ccccc2C(CC(=O)NCc2ccccc2)N1c1ccc(-c2ccccc2)cc1.Cl.Cl` (stereo not drawn), for which the Activity in data set [6] was 7.9 mm3; in [8], “Non-toxic”; in [10], “Dose-dependent effect”; in data set [11], 27.05 mm3; in data set [13], “Toxic”; in data set [14], “Dose-dependent effect”. The Activity was 0.142 g in data set [16] and 0.12 g in [18]. In addition, the inhibition in vivo at 5 mg/kg in [7] turned out to be 67%. Further, in [9], the IC50 (usually the midpoint of a concentration-inhibition curve) was determined as 4.9 µM. Besides, in data set [12], the inhibition in vivo at 1 mg/kg turned out to be 60%. Besides, the “fold change (FC)” value in [15] came out at 3. The result in [17] was inactive.
